Measurements collected from several papers.
Lines come from different studies, so protocols differ.
Target: Ephrin type-A receptor 5 (EPHA5, Homo sapiens, UniProt P54756)

effect on | technique | tested at | remaining binding | SMILES
binding | competition with immobilised ligand | 1 µM | 100% | O=C(NCC1CCOCC1)c1n[nH]cc1NC(=O)c1c(F)cccc1F
cell-free assay | competition with immobilised ligand | 1 µM | 98.5% | COc1cccc(CNC(=O)c2nc3scc(COCc4ccc(C(=O)O)cc4)c3c(=O)[nH]2)c1
binding |  | 1 µM | 100% | CN(c1nccc(-c2cnn3ncccc23)n1)C1CC1
binding | competition with immobilised ligand | 1 µM | 100% | CCN1CCN(Cc2ccc(C(=O)Nc3ccc(C)c(Oc4ccc5c(c4)CC(=O)N5)c3)cc2C(F)(F)F)CC1
binding |  | 1 µM | 100% | COc1ccnn2ncc(-c3ccnc(N(C)C)n3)c12
cell-free assay | competition with immobilised ligand | 1 µM | 88% | CNCc1ccccc1-c1csc([C@@H](C)Nc2nc(C)nc3cc(OC)c(OC)cc23)c1
binding | competition with immobilised ligand | 1 µM | 97% | Nc1ncc2c(n1)-c1c([nH]c3ccc(C#CC4CC4)cc13)CCCC2
binding |  | 1 µM | 100% | Cc1cnn2ncc(-c3ccnc(N(C)C)n3)c2c1
cell-free assay | competition with immobilised ligand | 1 µM | 96% | C[C@H](c1cccc(C#N)c1)n1cc(Cl)cc(C(N)=O)c1=N
binding | competition with immobilised ligand | 1 µM | 99% | O=C(NCCCN1CCOCC1)c1ccc(Nc2ncc(Cl)c(-c3ccc(Cl)s3)n2)cc1
binding | competition with immobilised ligand | 1 µM | 100% | COc1cnc(Nc2cccc(S(N)(=O)=O)c2)nc1N1CCN(c2ccccc2)C(=O)C1
binding |  | 1 µM | 100% | CN(CCCC(F)(F)F)c1nccc(-c2cnn3ncccc23)n1
cell-free assay | competition with immobilised ligand | 1 µM | 100% | O=C(Nc1cnc(Oc2ccc(F)cc2)nc1)N1CCc2ncccc2[C@@H]1c1ccc(F)cc1
binding | competition with immobilised ligand | 10 µM | 100% | c1cncc(-c2cccc(Nc3nccc(NC4CCCCC4)n3)c2)c1
binding | competition with immobilised ligand | 1 µM | 100% | O=C(c1ccc(Nc2nccc(-c3cc4ccccc4s3)n2)cc1)N1CCC(N2CCCC2)CC1
cell-free assay | competition with immobilised ligand | 1 µM | 100% | Cc1nc(Cc2cccc(C(F)(F)F)c2)sc1-c1ccc(C(N)=O)nc1
binding |  | 1 µM | 99% | c1cnn2ncc(-c3ccnc(N4CCC45COC5)n3)c2c1
binding | competition with immobilised ligand | 1 µM | 74% | Cc1cnc(Nc2ccc(C(=O)N3CCC(N4CCCC4)CC3)cc2)nc1-c1cc2ccccc2s1
cell-free assay | competition with immobilised ligand | 1 µM | 100% | C[C@@]1(Cc2ccc(C#N)cc2)C(=O)N(c2cc(Cl)cc(Cl)c2)c2ncc(C(=O)NC3(c4nc(C5CCC5)no4)CC3)n21
binding |  | 1 µM | 100% | N[C@H]1CCN(c2nccc(-c3cnn4ncccc34)n2)C1
